# Source: ChEMBL document CHEMBL3244403, “Cholecystokinin (pancreozymin). 4. Synthesis and properties of a biologically active analogue of the C-terminal heptapeptide with epsilon-hydroxynorleucine sulfate replacing tyrosine sulfate” (J Med Chem, 1978)
# Active and inactive are the calls of the source. No cut-off for these calls is given here. Starred links: 1 amine or outer side, 2 acyl side, 3 side chain; linkers in the order of their positions; H or OH if unused. Non-standard residues stand in square brackets, D forms with d. Residues, ends and D or L forms follow the SMILES beside them. *: point of attachment. X1 = O=C([C@H](CCCCOS(=O)(=O)O)N[*:1])[*:2]; sY = N[C@@H](Cc1ccc(OS(=O)(=O)O)cc1)C(=O)O; Boc = CC(C)(C)OC(=O)*
# Experiments:
# Cavia porcellus [1] = species on record: Cavia porcellus; assay: Agonist activity at cholecystokinin receptor in NIH guinea pig pancreatic acinar cells assessed as induction of amylase secretion
# Method in brief: (§1)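 Guinea pig pancreas collagenase-dispersed acini in 100% O2-gassed Hepes buffer pH 7.4 containing 0.5 mM calcium and 5 mM theophylline. Amylase in supernatant assayed in duplicate with Phedabas reagent. Release expressed as % of total cellular amylase appearing in medium during incubation. CCK-(26-33) used as reference.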
# Cavia porcellus [2] = species on record: Cavia porcellus; assay: Agonist activity at cholecystokinin receptor in NIH guinea pig assessed as gall bladder contraction at 7 to 1900 ng by in situ assay; assay type: tissue-based
# Method in brief: (§2)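 Guinea pig gall bladder in situ (Ljungberg method), contraction recorded via strain gauge transducer after injection. Peptides first dissolved at 10 μg/mL in physiological saline containing 1 mg/mL NaHCO3 and 1 mg/mL L-cysteine. Response compared with injected standard cholecystokinin in Ivy dog units.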
# Cavia porcellus [3] = species on record: Cavia porcellus; assay: Agonist activity at cholecystokinin receptor in NIH guinea pig pancreatic acinar cells assessed as induction of amylase secretion at 0.03 to 0.3 nM; method in brief: as §1
# Cavia porcellus [4] = species on record: Cavia porcellus; assay: Agonist activity at cholecystokinin receptor in NIH guinea pig assessed as gall bladder contraction at 7 to 21 ng by in situ assay; assay type: tissue-based; method in brief: as §2
# [5] = Retardation factor of the compound using 1-butanol-AcOH-H2O at ratio of 4:1:1 as solvent system by thin layer chromatography; assay type: physicochemical
# [6] = Retardation factor of the compound using EtOAc-pyridine-AcOH-H2O at ratio of 60:20:6:11 as solvent system by thin layer chromatography; assay type: physicochemical
# [7] = Retardation factor of the compound using EtOAc-pyridine-AcOH-H2O at ratio of 120:20:6:11 as solvent system by thin layer chromatography; assay type: physicochemical
# Cavia porcellus [8] = species on record: Cavia porcellus; assay: Agonist activity at cholecystokinin receptor in NIH guinea pig assessed as gall bladder contraction at 7 ng by in situ assay; assay type: tissue-based; method in brief: as §2
compound,measurement,setting,value
CSCC[C@H](NC(=O)[C@H](COS(=O)(=O)O)NC(=O)OC(C)(C)C)C(=O)NCC(=O)N[C@@H](Cc1c[nH]c2ccccc12)C(=O)N[C@@H](CCSC)C(=O)N[C@@H](CC(=O)O)C(=O)N[C@@H](Cc1ccccc1)C(N)=O,Activity,Cavia porcellus [1],Active
same,Activity,Cavia porcellus [2],Active
CSCC[C@H](NC(=O)[C@H](Cc1ccc(OS(=O)(=O)O)cc1)NC(=O)[C@@H](N)CC(=O)O)C(=O)NCC(=O)N[C@@H](Cc1c[nH]c2ccccc12)C(=O)N[C@@H](CCSC)C(=O)N[C@@H](CC(=O)O)C(=O)N[C@@H](Cc1ccccc1)C(N)=O,Activity,Cavia porcellus [3],Active
CSCC[C@H](NC(=O)[C@H](CCCCOS(=O)(=O)O)NC(=O)OC(C)(C)C)C(=O)NCC(=O)N[C@@H](Cc1c[nH]c2ccccc12)C(=O)N[C@@H](CCSC)C(=O)N[C@@H](CC(=O)O)C(=O)N[C@@H](Cc1ccccc1)C(N)=O (Boc-[X1]MGWMDF-NH2),Activity,Cavia porcellus [4],Active
same,Rf,[5],0.55
same,Activity,Cavia porcellus [1],Active
same,Rf,[6],0.31
same,Rf,[7],0.19
CSCC[C@H](NC(=O)[C@H](Cc1ccc(OS(=O)(=O)O)cc1)NC(=O)OC(C)(C)C)C(=O)NCC(=O)N[C@@H](Cc1c[nH]c2ccccc12)C(=O)N[C@@H](CCSC)C(=O)N[C@@H](CC(=O)O)C(=O)N[C@@H](Cc1ccccc1)C(N)=O (Boc-[sY]MGWMDF-NH2),Activity,Cavia porcellus [1],Active
same,Activity,Cavia porcellus [8],Active
